Several values for one entry are separate records, joined by “and”; a condition that tells them apart may be missing. Identical values can stand only once. Like-named read-outs stand apart in the source and are kept apart here.
Key:
[1] = biological target: PSMA (Homo sapiens, UniProt Q04609); assay: PSMA inhibition assay; format: biochemical
Method in brief: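 LNCaP cell extract as enzyme source, incubated with the inhibitor at various amounts plus 4 μM NAAG for 120 min. Glutamate released was detected with Amplex Red glutamic acid working solution over 60 min, fluorescence ex 530/em 560 nm. […] Triplicate; known PSMA inhibitor as positive control.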

[2] = test system: PC-3 PIP and PC-3 flu xenografts; conditions: SCID mice
[3] = test system: PSMA+ PC-3 PIP xenografts; conditions: cited from earlier work
[4] = Phase II trial, 3 months after treatment; cited from earlier work

Sequence of PSMA (Q04609 whole entry): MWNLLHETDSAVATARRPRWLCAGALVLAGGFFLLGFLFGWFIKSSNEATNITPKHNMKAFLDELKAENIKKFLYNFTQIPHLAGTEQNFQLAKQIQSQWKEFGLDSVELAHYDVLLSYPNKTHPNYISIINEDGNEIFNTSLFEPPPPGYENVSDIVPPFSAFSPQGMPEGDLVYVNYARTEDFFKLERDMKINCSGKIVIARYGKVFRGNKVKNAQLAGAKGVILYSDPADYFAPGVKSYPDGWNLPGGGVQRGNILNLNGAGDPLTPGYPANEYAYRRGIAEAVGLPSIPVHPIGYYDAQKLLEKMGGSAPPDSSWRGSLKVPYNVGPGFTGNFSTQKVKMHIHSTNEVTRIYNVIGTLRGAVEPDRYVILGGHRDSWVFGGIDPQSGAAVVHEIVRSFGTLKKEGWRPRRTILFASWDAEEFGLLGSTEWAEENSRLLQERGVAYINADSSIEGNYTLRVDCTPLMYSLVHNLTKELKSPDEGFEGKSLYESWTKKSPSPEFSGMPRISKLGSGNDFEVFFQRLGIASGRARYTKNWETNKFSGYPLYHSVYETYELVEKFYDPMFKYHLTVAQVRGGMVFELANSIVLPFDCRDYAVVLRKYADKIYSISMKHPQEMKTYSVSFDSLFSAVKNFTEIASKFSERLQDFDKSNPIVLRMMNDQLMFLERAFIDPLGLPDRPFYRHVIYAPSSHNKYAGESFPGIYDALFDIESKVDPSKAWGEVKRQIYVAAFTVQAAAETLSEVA

## O=C(O)CC[C@H](NC(=O)N[C@@H](CCC(=O)NCCc1ccc(I)cc1)C(=O)O)C(=O)O [HS-549, (((S)-1-Carboxy-4-((4-iodophenethyl)amino)-4-oxobutyl)carbamoyl)-L-glutamic acid]
[1]
  IC50: 430 pM
  Ki: 90 pM

## O=C(O)CC[C@H](NC(=O)N[C@@H](CCC(=O)NCCc1ccc([131I])cc1)C(=O)O)C(=O)O [[^131I]HS-549]
[2]; 1 h
  Percent injected dose per gram: Blood: 5.90 ± 1.05 % ID/g
  Percent injected dose per gram: Bone: 0.94 ± 0.36 % ID/g
  Percent injected dose per gram: Brain: 0.26 ± 0.08 % ID/g
  Percent injected dose per gram: Heart: 2.30 ± 0.63 % ID/g
  Percent injected dose per gram: Kidneys: 106 ± 18.9 % ID/g
  Percent injected dose per gram: Lg. Int.: 0.52 ± 0.12 % ID/g
  Percent injected dose per gram: Liver: 21.2± 4.14 % ID/g
  Percent injected dose per gram: Lungs: 4.60 ± 1.09 % ID/g
  Percent injected dose per gram: Muscle: 0.86 ± 0.26 % ID/g
  Percent injected dose per gram: PC-3 PIP: 78.1 ± 19.1 % ID/g
  Percent injected dose per gram: PC-3 flu: 2.21 ± 0.53 % ID/g
  Percent injected dose per gram: Sm. Int.: 1.98 ± 0.30 % ID/g
  Percent injected dose per gram: Spleen: 6.76 ± 3.42 % ID/g
  Percent injected dose per gram: Stomach: 0.92 ± 0.20 % ID/g
  Percent injected dose per gram: Thyroid: 1.17 ± 0.43 % ID/g
  Thyroid uptake: 0.30 ± 0.13 %ID
  Tumor-to-blood ratio (PSMA+ PC3 PIP): 13.3 ± 2.7
  Tumor-to-kidney ratio (PSMA+ PC3 PIP): 0.74 ± 0.15
[2]; 1 h and 2 h, P < 0.05
  Liver levels relative to co-administered [211At]HS-549: 3–6 fold
[2]; 2 h
  Percent injected dose per gram: Blood: 2.92 ± 0.32 % ID/g
  Percent injected dose per gram: Bone: 0.65 ± 0.25 % ID/g
  Percent injected dose per gram: Brain: 0.18 ± 0.02 % ID/g
  Percent injected dose per gram: Heart: 1.14 ± 0.18 % ID/g
  Percent injected dose per gram: Kidneys: 96.6 ± 39.1 % ID/g
  Percent injected dose per gram: Lg. Int.: 1.32 ± 0.25 % ID/g
  Percent injected dose per gram: Liver: 26.0 ± 3.09 % ID/g
  Percent injected dose per gram: Lungs: 2.73 ± 0.66 % ID/g
  Percent injected dose per gram: Muscle: 0.46 ± 0.12 % ID/g
  Percent injected dose per gram: PC-3 PIP: 74.7 ± 13.1 % ID/g
  Percent injected dose per gram: PC-3 flu: 1.51 ± 0.30 % ID/g
  Percent injected dose per gram: Sm. Int.: 2.42 ± 0.40 % ID/g
  Percent injected dose per gram: Spleen: 2.71 ± 0.85 % ID/g
  Percent injected dose per gram: Stomach: 0.47 ± 0.17 % ID/g
  Percent injected dose per gram: Thyroid: 0.69 ± 0.29 % ID/g
  Tumor-to-blood ratio (PSMA+ PC3 PIP): 26 ± 5.3
  Tumor-to-kidney ratio (PSMA+ PC3 PIP): 0.87 ± 0.30
[2]; 21 h
  Percent injected dose per gram: Blood: 1.39 ± 0.35 % ID/g
  Percent injected dose per gram: Bone: 0.20 ± 0.05 % ID/g
  Percent injected dose per gram: Brain: 0.08 ± 0.02 % ID/g
  Percent injected dose per gram: Heart: 0.41 ± 0.09 % ID/g
  Percent injected dose per gram: Kidneys: 3.13 ± 1.65 % ID/g
  Percent injected dose per gram: Lg. Int.: 0.63 ± 0.39 % ID/g
  Percent injected dose per gram: Liver: 1.86 ± 0.51 % ID/g
  Percent injected dose per gram: Lungs: 0.87 ± 0.27 % ID/g
  Percent injected dose per gram: Muscle: 0.16 ± 0.04 % ID/g
  Percent injected dose per gram: PC-3 PIP: 22.6 ± 22.1 % ID/g
  Percent injected dose per gram: PC-3 flu: 0.44 ± 0.18 % ID/g
  Percent injected dose per gram: Sm. Int.: 0.37 ± 0.06 % ID/g
  Percent injected dose per gram: Spleen: 0.29 ± 0.12 % ID/g
  Percent injected dose per gram: Stomach: 0.14 ± 0.04 % ID/g
  Percent injected dose per gram: Thyroid: 0.36 ± 0.05 % ID/g
  Thyroid uptake: 0.08 ± 0.01 %ID
  Tumor-to-blood ratio (PSMA+ PC3 PIP): 18 ± 19
  Tumor-to-kidney ratio (PSMA+ PC3 PIP): 6.26 ± 4.04

## O=C(O)CC[C@H](NC(=O)N[C@@H](CCCCNC(=O)c1ccc([211At])cc1)C(=O)O)C(=O)O [[^211At]DCABzL, (((S)-1-carboxy-5-(4-[^211At]astinatobenzamido)pentyl)carbamoyl)-L-glutamic acid]
[3]; %ID/organ
  Stomach activity level, range over time points: 3.8 – 8.2%
  Thyroid radioactivity level, range over time points: 0.5–1.3%
[3]
  Peak uptake in subcutaneous PC3 PSMA+ PIP xenografts: > 30 % ID/g

## O=C(O)CC[C@H](NC(=O)N[C@@H](CCC(=O)NCCc1ccc([211At])cc1)C(=O)O)C(=O)O [[^211At]HS-549]
[2]; 1 h
  Percent injected dose per gram: Blood: 5.5 ± 0.8 % ID/g and 5.53 ± 0.84 % ID/g
  Percent injected dose per gram: Bone: 1.49 ± 0.40 % ID/g
  Percent injected dose per gram: Brain: 0.46 ± 0.09 % ID/g
  Percent injected dose per gram: Heart: 4.34 ± 0.96 % ID/g
  Percent injected dose per gram: Kidneys: 46.7 ± 8.2 % ID/g
  Percent injected dose per gram: Lg. Int.: 1.16 ± 0.20 % ID/g
  Percent injected dose per gram: Liver: 7.94 ± 2.15 % ID/g
  Percent injected dose per gram: Lungs: 9.77 ± 1.75 % ID/g
  Percent injected dose per gram: Muscle: 1.11 ± 0.29 % ID/g
  Percent injected dose per gram: PC-3 PIP: 43.2 ± 9.8 % ID/g
  Percent injected dose per gram: PC-3 flu: 3.48 ± 0.53 % ID/g
  Percent injected dose per gram: Sm. Int.: 5.52 ± 1.57 % ID/g
  Percent injected dose per gram: Spleen: 8.79 ± 2.09 % ID/g
  Percent injected dose per gram: Stomach: 7.07 ± 2.24 % ID/g
  Percent injected dose per gram: Thyroid: 3.24 ± 0.56 % ID/g
[2]; 2 h
  Percent injected dose per gram: Blood: 2.8 ± 0.4 % ID/g and 2.87 ± 0.40 % ID/g
  Percent injected dose per gram: Brain: 0.39 ± 0.06 % ID/g
  Percent injected dose per gram: Heart: 3.36 ± 0.59 % ID/g
  Percent injected dose per gram: Kidneys: 40.4 ± 15.5 % ID/g
  Percent injected dose per gram: Lg. Int.: 4.59 ± 0.81 % ID/g
  Percent injected dose per gram: Liver: 4.65 ±1.28 % ID/g
  Percent injected dose per gram: Lungs: 8.24 ± 2.25 % ID/g
  Percent injected dose per gram: Muscle: 0.76 ± 0.18 % ID/g
  Percent injected dose per gram: PC-3 PIP: 42.0 ± 7.16 % ID/g
  Percent injected dose per gram: PC-3 flu: 2.82 ±0.60 % ID/g
  Percent injected dose per gram: Sm. Int.: 3.81 ± 1.24 % ID/g
  Percent injected dose per gram: Spleen: 6.13 ± 1.59 % ID/g
  Percent injected dose per gram: Stomach: 14.3 ± 3.2 % ID/g
  Percent injected dose per gram: Thyroid: 4.11 ± 2.00 % ID/g
[2]; 21 h
  Percent injected dose per gram: Blood: 0.92 ± 0.15 % ID/g
  Percent injected dose per gram: Bone: 0.60 ± 0.17 % ID/g
  Percent injected dose per gram: Brain: 0.17 ± 0.03 % ID/g
  Percent injected dose per gram: Kidneys: 2.60 ± 0.77 % ID/g
  Percent injected dose per gram: Lg. Int.: 0.93 ± 0.41 % ID/g
  Percent injected dose per gram: Liver: 0.89 ± 0.13 % ID/g
  Percent injected dose per gram: Lungs: 4.3 ± 0.7 % ID/g and 4.26 ± 0.72 % ID/g
  Percent injected dose per gram: Muscle: 0.29 ± 0.09 % ID/g
  Percent injected dose per gram: PC-3 PIP: 10.6 ± 9.91 % ID/g
  Percent injected dose per gram: Sm. Int.: 1.28 ± 0.30 % ID/g
  Percent injected dose per gram: Spleen: 2.31 ± 0.67 % ID/g
  Percent injected dose per gram: Stomach: 12.6 ± 6.20 % ID/g
  Percent injected dose per gram: Thyroid: 3.78 ± 0.63 % ID/g
[2]; %ID/organ
  Stomach activity level, range over time points: 3.2 −8.7 %ID
[2]; %ID/organ, all time points
  Thyroid radioactivity level, range over time points: 0.8–0.9 %ID

## O=C([O-])CN1CCN(CC(=O)[O-])CCN(CC(=O)NCC2CCC(C(=O)N[C@@H](Cc3ccc4ccccc4c3)C(=O)NCCCC[C@H](NC(=O)N[C@@H](CCC(=O)O)C(=O)O)C(=O)O)CC2)CCN(CC(=O)[O-])CC1.[177Lu+3] (some centres unmarked) [^177Lu-labeled PSMA-617]
[4]
  Patients with reductions in tumor volume: about 40%

Source: PMC7987787 (Nuclear medicine and biology, 2021)
